In article PMC11003496 (Journal of Enzyme Inhibition and Medicinal Chemistry, 2023):
Like-named read-outs stand apart in the source and are kept apart here.

Experiments:
HCT116 colorectal cancer = assay: MTT cell viability assay, HCT-116; format: cell-based; details: read-out: HCT-116 IC50, 48 h, mean of six values
[1] = system: A549 non-small cell lung cancer; assay: MTT cell viability assay, A549; format: cell-based; details: read-out: A549 IC50
COX-2 = molecular target: T1, COX-2 (Homo sapiens, UniProt P35354); assay: biochemical; details: for COX-2 S.I.: in vitro COX-2 selectivity index, IC50 (COX-1)/IC50 (COX-2)
T1 sequence (P35354 18-604): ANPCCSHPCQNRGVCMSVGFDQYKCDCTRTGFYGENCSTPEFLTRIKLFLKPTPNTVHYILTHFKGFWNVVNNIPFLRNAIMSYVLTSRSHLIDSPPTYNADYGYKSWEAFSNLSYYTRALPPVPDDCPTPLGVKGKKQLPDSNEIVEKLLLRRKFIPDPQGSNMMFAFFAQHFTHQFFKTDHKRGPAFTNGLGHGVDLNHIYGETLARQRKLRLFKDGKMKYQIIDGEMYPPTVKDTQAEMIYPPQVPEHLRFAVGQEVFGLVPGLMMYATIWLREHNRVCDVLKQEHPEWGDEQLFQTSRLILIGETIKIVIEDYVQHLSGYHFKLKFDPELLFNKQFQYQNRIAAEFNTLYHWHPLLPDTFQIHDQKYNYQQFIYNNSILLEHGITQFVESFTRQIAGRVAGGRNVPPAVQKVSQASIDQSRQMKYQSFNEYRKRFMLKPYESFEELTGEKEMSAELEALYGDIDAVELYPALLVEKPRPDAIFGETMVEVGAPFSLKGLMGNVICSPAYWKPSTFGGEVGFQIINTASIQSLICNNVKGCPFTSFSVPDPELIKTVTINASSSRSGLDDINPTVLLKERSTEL

COX-1 = molecular target: T2, COX-1 (Ovis aries, UniProt P05979); assay: In vitro COX-1 inhibition; format: biochemical
T2 sequence (P05979 25-600): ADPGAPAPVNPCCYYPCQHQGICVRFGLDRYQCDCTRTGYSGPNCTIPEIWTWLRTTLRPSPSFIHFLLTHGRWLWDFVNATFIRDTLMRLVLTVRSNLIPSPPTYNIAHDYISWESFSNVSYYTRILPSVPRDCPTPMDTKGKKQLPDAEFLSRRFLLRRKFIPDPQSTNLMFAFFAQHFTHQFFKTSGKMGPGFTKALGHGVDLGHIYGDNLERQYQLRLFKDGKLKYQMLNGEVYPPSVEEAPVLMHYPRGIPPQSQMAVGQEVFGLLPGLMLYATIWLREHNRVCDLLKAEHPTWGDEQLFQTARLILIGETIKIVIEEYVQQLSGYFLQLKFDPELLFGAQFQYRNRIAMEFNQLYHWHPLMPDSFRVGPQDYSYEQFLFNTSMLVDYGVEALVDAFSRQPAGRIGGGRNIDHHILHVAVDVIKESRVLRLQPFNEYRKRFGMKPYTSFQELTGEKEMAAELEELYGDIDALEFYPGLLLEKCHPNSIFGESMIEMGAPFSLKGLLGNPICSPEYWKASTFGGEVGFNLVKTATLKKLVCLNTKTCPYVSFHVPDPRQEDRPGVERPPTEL

normal fibroblast F180 = assay: MTT cell viability assay, F180; format: cell-based; details: F180, 48 h, read-out: F180 IC50
aromatase (CYP19A) = molecular target: T3, aromatase (CYP19A) (Homo sapiens, UniProt P11511); assay: Aromatase; format: biochemical
T3 sequence (P11511 1-503): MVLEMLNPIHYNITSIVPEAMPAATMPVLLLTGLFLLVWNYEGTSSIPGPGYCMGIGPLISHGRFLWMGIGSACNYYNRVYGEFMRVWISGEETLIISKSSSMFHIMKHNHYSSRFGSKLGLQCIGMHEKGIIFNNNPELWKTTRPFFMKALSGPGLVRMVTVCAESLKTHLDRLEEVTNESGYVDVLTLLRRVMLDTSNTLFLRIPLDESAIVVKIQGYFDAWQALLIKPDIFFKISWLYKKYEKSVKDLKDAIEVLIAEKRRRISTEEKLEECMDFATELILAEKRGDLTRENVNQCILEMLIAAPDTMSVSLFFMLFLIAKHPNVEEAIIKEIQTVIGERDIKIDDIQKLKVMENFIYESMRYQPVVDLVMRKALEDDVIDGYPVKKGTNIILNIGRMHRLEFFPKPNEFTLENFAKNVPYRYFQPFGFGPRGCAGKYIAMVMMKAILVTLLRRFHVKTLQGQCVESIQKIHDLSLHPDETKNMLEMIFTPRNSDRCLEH

[2] = system: MCF7 human breast adenocarcinoma cell line; assay: MTT cell viability assay, MCF-7; format: cell-based; details: MCF7, 48 h, read-out: MCF-7 IC50
EGFR = EGFR (Homo sapiens, UniProt P00533); assay: EGFR Kinase Assay Kit; format: biochemical
Chain of EGFR (P00533 25-1210): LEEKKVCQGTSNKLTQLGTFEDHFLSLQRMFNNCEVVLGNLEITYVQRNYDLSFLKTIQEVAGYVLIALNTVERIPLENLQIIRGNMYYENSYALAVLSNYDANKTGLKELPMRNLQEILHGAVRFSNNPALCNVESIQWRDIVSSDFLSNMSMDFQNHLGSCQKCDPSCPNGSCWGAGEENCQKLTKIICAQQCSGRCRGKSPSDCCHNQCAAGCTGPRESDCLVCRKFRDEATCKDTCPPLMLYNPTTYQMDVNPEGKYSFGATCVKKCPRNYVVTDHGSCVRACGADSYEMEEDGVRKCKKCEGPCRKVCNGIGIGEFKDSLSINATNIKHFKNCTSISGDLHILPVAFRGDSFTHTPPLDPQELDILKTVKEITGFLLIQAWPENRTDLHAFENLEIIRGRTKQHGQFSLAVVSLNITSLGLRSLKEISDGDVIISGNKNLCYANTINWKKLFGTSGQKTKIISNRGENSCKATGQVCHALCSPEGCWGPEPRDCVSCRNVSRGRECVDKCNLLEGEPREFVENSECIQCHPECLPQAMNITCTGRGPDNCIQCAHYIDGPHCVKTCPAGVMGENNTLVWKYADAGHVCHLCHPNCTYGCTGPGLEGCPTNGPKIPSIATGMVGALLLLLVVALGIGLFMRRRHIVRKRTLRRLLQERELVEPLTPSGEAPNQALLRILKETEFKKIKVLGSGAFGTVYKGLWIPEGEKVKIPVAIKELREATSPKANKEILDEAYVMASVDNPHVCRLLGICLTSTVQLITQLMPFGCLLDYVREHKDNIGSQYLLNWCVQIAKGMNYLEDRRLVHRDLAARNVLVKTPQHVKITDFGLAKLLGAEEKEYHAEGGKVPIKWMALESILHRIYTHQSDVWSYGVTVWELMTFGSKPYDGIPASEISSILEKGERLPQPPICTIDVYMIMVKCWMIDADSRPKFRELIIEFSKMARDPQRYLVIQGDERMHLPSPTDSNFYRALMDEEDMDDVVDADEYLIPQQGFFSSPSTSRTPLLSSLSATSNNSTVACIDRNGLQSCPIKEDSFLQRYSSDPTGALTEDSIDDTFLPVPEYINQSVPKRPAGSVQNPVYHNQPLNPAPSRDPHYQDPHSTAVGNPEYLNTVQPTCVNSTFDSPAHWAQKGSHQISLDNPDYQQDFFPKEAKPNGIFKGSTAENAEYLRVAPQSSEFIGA
How it was run: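 Kinase kit assay. Each well held kinase buffer with DTT, ATP, and Poly(Glu:Tyr 4:1) PTK substrate (10 mg/ml stock). Test compound was added, and diluted EGFR enzyme started the reaction. Incubated 40 min at 30 °C, then Kinase-Glo Max reagent for 15 min at room temperature, and luminescence read. Controls were no-inhibitor wells and enzyme-free blanks.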

MCF7 breast cells = assay: Apoptosis by Annexin-V-FITC/PI flow cytometry; format: cell-based, human; details: for Apoptosis Early / Apoptosis Late / Apoptosis Total / Necrosis: compound at its IC50, 24 h; for late apoptosis increase compared to control: control 0.27% (late); for early apoptosis increase compared to control: control 0.41% (early)
How it was run: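 MCF7 breast cells were treated with the test compound for 24 h, then collected and rinsed twice with PBS. They were stained with Annexin-V-FITC plus propidium iodide for 30 min at room temperature in the dark. Analysis on a FACS Calibur flow cytometer gave early apoptotic, late apoptotic and necrotic fractions, compared against untreated control.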

B-RAF^V600E = B-RAF^V600E (Homo sapiens, UniProt P15056, V600E); assay: B-RAF^V600E Kinase Assay Kit; format: biochemical
Chain of B-RAF^V600E (P15056 whole entry V600E): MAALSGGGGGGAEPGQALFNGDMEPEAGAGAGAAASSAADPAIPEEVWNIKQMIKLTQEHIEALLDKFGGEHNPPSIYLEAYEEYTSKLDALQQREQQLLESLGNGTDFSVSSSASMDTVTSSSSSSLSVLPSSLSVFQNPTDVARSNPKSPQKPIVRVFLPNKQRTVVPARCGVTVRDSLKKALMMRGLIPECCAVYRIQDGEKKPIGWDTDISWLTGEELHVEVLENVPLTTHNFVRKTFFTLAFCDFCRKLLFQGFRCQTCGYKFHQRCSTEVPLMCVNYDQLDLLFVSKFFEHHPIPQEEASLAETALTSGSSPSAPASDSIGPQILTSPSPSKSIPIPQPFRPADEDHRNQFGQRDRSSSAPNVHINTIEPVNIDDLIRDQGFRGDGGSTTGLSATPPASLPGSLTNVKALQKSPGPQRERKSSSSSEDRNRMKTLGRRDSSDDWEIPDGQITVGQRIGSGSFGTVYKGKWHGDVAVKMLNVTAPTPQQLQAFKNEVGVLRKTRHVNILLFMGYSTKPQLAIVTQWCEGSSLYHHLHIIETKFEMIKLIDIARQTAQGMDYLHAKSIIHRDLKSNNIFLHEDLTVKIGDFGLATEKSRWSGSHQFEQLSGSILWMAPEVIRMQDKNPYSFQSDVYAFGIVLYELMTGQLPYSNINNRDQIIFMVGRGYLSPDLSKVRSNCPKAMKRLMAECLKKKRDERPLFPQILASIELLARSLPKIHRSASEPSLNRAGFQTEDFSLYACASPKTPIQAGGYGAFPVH

breast MCF7 cells = assay: Cell cycle analysis by flow cytometry; format: cell-based, human; details: for cell cycle arrest phase: compound at its IC50; for %G0-G1 / %G2-M / %S: compound at its IC50, 24 h
How it was run: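 MCF7 breast cells were exposed to the test compound for 24 h, then rinsed with PBS, centrifuged and fixed in 70% ethanol. After a PBS wash they were suspended in 0.1 mg/mL RNase and stained with propidium iodide. Flow cytometry on a FACS Calibur measured DNA content to give G0/G1, S and G2/M distribution against negative control.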

[3] = system: Hep3b hepatocellular carcinoma cell line; assay: MTT cell viability assay, HEP-3B; format: cell-based; details: Homo sapiens, 48 h, read-out: HEP-3B IC50

O=c1[nH]cc(F)c(=O)[nH]1 [Compound 5-F.U., reference compound]
IC50 (HCT116 colorectal cancer): 4.8 µM | IC50 ([1]; MTT, 48 h, mean of six values): 6 µM

Cc1c(-c2nnc(SC/C(=N/O)c3ccccc3)n2-c2ccccc2)nnn1-c1ccc(S(N)(=O)=O)cc1 [Compound 19a, (E)-4-(4-(5-((2-(hydroxyimino)-2-phenylethyl)thio)-4-phenyl-4H-1,2,4-triazol-3-yl)-5-methyl-1H-1,2,3-triazol-1-yl)benzenesulfonamide]
IC50 (COX-2): 0.343 ± 0.07 µM | COX-2 S.I. (COX-2): 14.11 | IC50 (COX-1): 4.84 ± 0.02 µM

Cc1ccc(/C(CSc2nnc(-c3nnn(-c4ccc(S(N)(=O)=O)cc4)c3C)n2-c2ccccc2)=N\O)cc1 [Compound 19b, (E)-4-(4-(5-((2-(hydroxyimino)-2-(p-tolyl)ethyl)thio)-4-phenyl-4H-1,2,4-triazol-3-yl)-5-methyl-1H-1,2,3-triazol-1-yl)benzenesulfonamide]
IC50 (COX-2): 0.485 ± 0.048 µM | COX-2 S.I. (COX-2): 9.11 | IC50 (COX-1): 4.42 ± 0.021 µM

COc1ccc(/C(CSc2nnc(-c3nnn(-c4ccc(S(N)(=O)=O)cc4)c3C)n2-c2ccccc2)=N\O)cc1 [Compound 19c, (E)-4-(4-(5-((2-(hydroxyimino)-2-(4-methoxyphenyl)ethyl)thio)-4-phenyl-4H-1,2,4-triazol-3-yl)-5-methyl-1H-1,2,3-triazol-1-yl)benzenesulfonamide]
IC50 (normal fibroblast F180): 15.4 µM | IC50 (aromatase (CYP19A)): 22.4 µM | IC50 [2]: 14 µM | IC50 (EGFR): 0.112 µM | IC50 (COX-2): 0.309 ± 0.041 µM | COX-2 S.I. (COX-2): 34.62 | IC50 ([1]; Homo sapiens, A549, 48 h): 4.5 µM | Apoptosis Early (MCF7 breast cells): 21.85% | Apoptosis Late (MCF7 breast cells): 12.36% | Apoptosis Total (MCF7 breast cells): 41.55 | Necrosis (MCF7 breast cells): 7.34% | late apoptosis increase compared to control (MCF7 breast cells): 45.77 fold | early apoptosis increase compared to control (MCF7 breast cells): 53.29 fold | IC50 (B-RAF^V600E): 0.09 µM | cell cycle arrest phase (breast MCF7 cells): cell cycle arrest at G2/M phase | %G0-G1 (breast MCF7 cells): 37.88% | %G2-M (breast MCF7 cells): 26.98% | %S (breast MCF7 cells): 35.14% | IC50 (COX-1): 10.7 ± 0.025 µM | IC50 [3]: 4.5 to 14 µM

Cc1c(-c2nnc(SC/C(=N/O)c3ccc(Cl)cc3)n2-c2ccccc2)nnn1-c1ccc(S(N)(=O)=O)cc1 [Compound 19d, (E)-4-(4-(5-((2-(4-chlorophenyl)-2-(hydroxyimino)ethyl)thio)-4-phenyl-4H-1,2,4-triazol-3-yl)-5-methyl-1H-1,2,3-triazol-1-yl)benzenesulfonamide]
IC50 (COX-2): 0.437 ± 0.037 µM | COX-2 S.I. (COX-2): 10.59 | IC50 (COX-1): 4.63 ± 0.023 µM

COc1ccc(-n2c(SC/C(=N/O)c3ccccc3)nnc2-c2nnn(-c3ccc(S(N)(=O)=O)cc3)c2C)cc1 [Compound 19g, (E)-4-(4-(5-((2-(hydroxyimino)-2-phenylethyl)thio)-4-(4-methoxyphenyl)-4H-1,2,4-triazol-3-yl)-5-methyl-1H-1,2,3-triazol-1-yl)benzenesulfonamide]
IC50 (COX-2): 0.394 ± 0.031 µM | COX-2 S.I. (COX-2): 12.08 | IC50 (COX-1): 4.76 ± 0.034 µM

COc1ccc(-n2c(SC/C(=N/O)c3ccc(C)cc3)nnc2-c2nnn(-c3ccc(S(N)(=O)=O)cc3)c2C)cc1 [Compound 19h, (E)-4-(4-(5-((2-(hydroxyimino)-2-(p-tolyl)ethyl)thio)-4-(4-methoxyphenyl)-4H-1,2,4-triazol-3-yl)-5-methyl-1H-1,2,3-triazol-1-yl)benzenesulfonamide]
IC50 (normal fibroblast F180): 11.3 µM | IC50 (aromatase (CYP19A)): 22.7 µM | IC50 [2]: 15 µM | IC50 (EGFR): 0.169 µM | IC50 (COX-2): 0.309 ± 0.071 µM | COX-2 S.I. (COX-2): 27.83 | IC50 ([1]; Homo sapiens, A549, 48 h): 4 µM | Apoptosis Early (MCF7 breast cells): 22.54% | Apoptosis Late (MCF7 breast cells): 14.91% | Apoptosis Total (MCF7 breast cells): 42.21 | Necrosis (MCF7 breast cells): 4.76% | late apoptosis increase compared to control (MCF7 breast cells): 55.22 fold | early apoptosis increase compared to control (MCF7 breast cells): 54.97 fold | IC50 (B-RAF^V600E): 0.07 µM | cell cycle arrest phase (breast MCF7 cells): cell cycle arrest at G2/M phase | %G0-G1 (breast MCF7 cells): 45.44% | %G2-M (breast MCF7 cells): 26.39% | %S (breast MCF7 cells): 28.17% | IC50 (COX-1): 8.6 ± 0.027 µM

COc1ccc(/C(CSc2nnc(-c3nnn(-c4ccc(S(N)(=O)=O)cc4)c3C)n2-c2ccc(OC)cc2)=N\O)cc1 [Compound 19i, (E)-4-(4-(5-((2-(hydroxyimino)-2-(4-methoxyphenyl)ethyl)thio)-4-(4-methoxyphenyl)-4H-1,2,4-triazol-3-yl)-5-methyl-1H-1,2,3-triazol-1-yl)benzenesulfonamide]
IC50 (COX-2): 0.363 ± 0.061 µM | COX-2 S.I. (COX-2): 12.67 | IC50 (COX-1): 4.6 ± 0.048 µM

COc1ccc(-n2c(SC/C(=N/O)c3ccc(Cl)cc3)nnc2-c2nnn(-c3ccc(S(N)(=O)=O)cc3)c2C)cc1 [Compound 19j, (E)-4-(4-(5-((2-(4-chlorophenyl)-2-(hydroxyimino)ethyl)thio)-4-(4-methoxyphenyl)-4H-1,2,4-triazol-3-yl)-5-methyl-1H-1,2,3-triazol-1-yl)benzenesulfonamide]
IC50 (COX-2): 0.397 ± 0.025 µM | COX-2 S.I. (COX-2): 8.63 | IC50 (COX-1): 3.43 ± 0.026 µM | IC50 [3]: 4.5 µM

COc1cccc2c1C(=O)c1c(O)c3c(c(O)c1C2=O)C[C@@](O)(C(=O)CO)C[C@@H]3O[C@H]1C[C@H](N)[C@H](O)[C@H](C)O1 [Doxorubicin, doxorubicin, reference compound]
IC50 (normal fibroblast F180): 4.28 µM | IC50 [2]: 0.3 µM

COC(=O)N[C@@H](C)CNc1nccc(-c2cn(C(C)C)nc2-c2cc(Cl)cc(NS(C)(=O)=O)c2F)n1 [Encorafenib, encorafenib, reference compound]
IC50 (EGFR): 0.037 µM

CNC(=O)c1cc(Oc2ccc(NC(=O)Nc3ccc(Cl)c(C(F)(F)F)c3)cc2)ccn1 [Sorafenib, sorafenib, reference compound]
IC50 [3]: 3.5 µM
